Laboratory results taken from ChEMBL document CHEMBL3525992, “Identification of 20(S)-protopanaxadiol metabolites in human liver microsomes and human hepatocytes” (Drug Metab Dispos, 2011).

Experiments:
[1] = test system: Hepatocyte; experiment: Retention time of the compound in human hepatocytes treated with 20(S)-protopanaxadiol at 50 uM after 180 mins by liquid chromatography-electrospray ionization ion trap mass spectrometry; assay type: ADME, cell-based; details: 3 h
In short: (§1)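 Human hepatocytes (2 million cells/ml) in Williams' E medium with substrate 50 µM, 0.5% (v/v) final MeOH, 37°C for 3 h. Negative controls were substrate at 0 h and no substrate at 3 h. Quenched with equal volume acetonitrile, in duplicate. Methanol was added, then centrifugation, dry-down and reconstitution. Analysed by C8 reversed-phase LC with formic acid/methanol–ammonium acetate gradient, ESI ion trap MSⁿ, m/z 100–800.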

[2] = test system: Liver microsome; experiment: Drug level in mixed human liver microsomes treated with (20S,24S)-epoxydammarane-3,12,25-triol at 50 uM after 120 mins by liquid chromatography-electrospray ionization ion trap mass spectrometry in presence of UDPGA; assay type: ADME; details: 2 h
In short: (§2)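 Pooled HLM protein 1.0 mg/ml in 50 mM Tris-HCl pH 7.4 with 10 mM MgCl₂, 2 mM UDPGA and 25 µg/mL alamethicin. Preincubated 3 min at 37°C, then started with substrate (50 µM). Run 120 min, stopped with equal volume ice-cold acetonitrile. 0 min incubations served as controls, in duplicate. Processed and analysed by LC/ESI ion trap MSⁿ.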

[3] = test system: Liver microsome; experiment: Drug level in mixed human liver microsomes treated with (20S,24R)-epoxydammarane-3,12,25-triol at 50 uM after 120 mins by liquid chromatography-electrospray ionization ion trap mass spectrometry in presence of UDPGA; assay type: ADME; details: 2 h; in short: as §2
[4] = test system: Liver microsome; experiment: Drug metabolism in mixed human liver microsomes assessed as glucuronide conjugate metabolite level at 50 uM after 120 mins by liquid chromatography-electrospray ionization ion trap mass spectrometry in presence of UDPGA; assay type: ADME; details: 2 h
In short: (§3)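 Pooled human liver microsomes, 1.0 mg/ml protein, in 50 mM Tris-HCl pH 7.4 with 10 mM MgCl₂, 2 mM UDPGA and 25 µg/mL alamethicin. Preincubated 3 min at 37°C, started with substrate 50 µM (final MeOH 0.1%), run 120 min, stopped with ice-cold acetonitrile. Time-0 controls; duplicates. Analysed by LC/ESI ion-trap MSn.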

[5] = Drug excretion in Sprague-Dawley rat feces assessed as metabolite 2 ((20S,24S)-epoxydammarane-3,12,25-triol) level at 100 mg/kg/day, po qd for 11 days administered via gavage by liquid chromatography-electrospray ionization ion trap mass spectrometry; assay type: ADME, organism-based; set-up: route oral; details: in vivo, 264 h
In short: (§4)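 Rats given PPD by gavage at 100 mg/kg/day once daily for 11 days, as a 10 mg/ml solution in 0.5% carboxymethyl cellulose sodium, 0.5% polysorbate-80 and 99% saline; 20 rats housed singly in metabolic cages. Feces collected over 0–288 h and frozen at -20°C; blank feces taken before dosing.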

[6] = Drug excretion in Sprague-Dawley rat feces assessed as metabolite 3 ((20S,24R)-epoxydammarane-3,12,25-triol) level at 100 mg/kg/day, po qd for 11 days administered via gavage by liquid chromatography-electrospray ionization ion trap mass spectrometry; assay type: ADME, organism-based; set-up: route oral; details: in vivo, 264 h; in short: as §4
[7] = Drug excretion in Sprague-Dawley rat feces assessed as metabolite 4 ((20S,24S)-epoxydammarane-12,25-diol-3-one) level at 100 mg/kg/day, po qd for 11 days administered via gavage by liquid chromatography-electrospray ionization ion trap mass spectrometry; assay type: ADME, organism-based; set-up: route oral; details: in vivo, 264 h; in short: as §4
[8] = Drug excretion in Sprague-Dawley rat feces assessed as metabolite 5 ((20S,24R)-epoxydammarane-12,25-diol-3-one) level at 100 mg/kg/day, po qd for 11 days administered via gavage by liquid chromatography-electrospray ionization ion trap mass spectrometry; assay type: ADME, organism-based; set-up: route oral; details: in vivo, 264 h; in short: as §4
[9] = Oral bioavailability in rat at 25 mg/kg; assay type: ADME, organism-based; details: in vivo
[10] = Oral bioavailability in dog at 8 mg/kg; assay type: ADME, organism-based, Canis lupus familiaris; details: in vivo
[11] = Retention time of the compound at 100 uM measured after 60 mins by liquid chromatography-electrospray ionization ion trap mass spectrometry in presence of 10 uM 3-chloroperoxybenzoic acid; assay type: physicochemical; details: 1 h
In short: (§5)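 PPD 100 µM oxidised chemically with m-CPBA 10 µM in CH₂Cl₂, stirred at room temperature for 15 and 60 min. Mixture poured into Na₂CO₃-saturated ice water and extracted three times with ether before LC/MS analysis.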

[12] = Drug metabolism in human hepatocytes assessed as metabolite 6-2 ((3R,6S)-6-((3S,5R,8R,9R,10R,12R,14R,17S)-3,12-dihydroxy-4,4,8,10,14-pentamethylhexadecahydro-1H-cyclopenta[a]phenanthren-17-yl)-2-methylheptane-2,3,6-triol) formation at 50 uM after 180 mins by liquid chromatography-electrospray ionization ion trap mass spectrometry; assay type: ADME, cell-based, Hepatocyte; details: 3 h
[13] = Drug metabolism in human hepatocytes assessed as metabolite 7-1 ((2S,3S,4S,5R,6S)-6-(2-((2S,5S)-5-((3S,5R,8R,9R,10R,12R,14R,17S)-3,12-dihydroxy-4,4,8,10,14-pentamethylhexadecahydro-1H-cyclopenta[a]phenanthren-17-yl)-5-methyltetrahydrofuran-2-yl)propan-2-yloxy)-3,4,5-trihydroxytetrahydro-2H-pyran-2-carboxylic acid) formation at 50 uM after 180 mins by liquid chromatography-electrospray ionization ion trap mass spectrometry; assay type: ADME, cell-based, Hepatocyte; details: 3 h
[14] = Drug metabolism in human hepatocytes assessed as metabolite 7-2 ((2S,3S,4S,5R,6S)-6-(2-((2R,5S)-5-((3S,5R,8R,9R,10R,12R,14R,17S)-3,12-dihydroxy-4,4,8,10,14-pentamethylhexadecahydro-1H-cyclopenta[a]phenanthren-17-yl)-5-methyltetrahydrofuran-2-yl)propan-2-yloxy)-3,4,5-trihydroxytetrahydro-2H-pyran-2-carboxylic acid) formation at 50 uM after 180 mins by liquid chromatography-electrospray ionization ion trap mass spectrometry; assay type: ADME, cell-based, Hepatocyte; details: 3 h
[15] = test system: Liver microsome; experiment: Drug metabolism in mixed human liver microsomes assessed as metabolite 6 ((24S,25)-epoxydammarane-3,12,20-triol formation at 50 uM after 60 mins by liquid chromatography-electrospray ionization ion trap mass spectrometry; assay type: ADME; details: 1 h
In short: (§6)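 Pooled human liver microsomes, 1.0 mg/ml protein, with substrate 50 µM in 100 mM potassium phosphate pH 7.4 (final MeOH 0.1% v/v). Preincubated 3 min at 37°C, started with NADPH 2.0 mM, run 60 min, stopped with ice-cold acetonitrile. Controls lacked NADPH or substrate; duplicates. Metabolites profiled by LC/ESI ion-trap MSn.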

[16] = test system: Liver microsome; experiment: Drug metabolism in mixed human liver microsomes assessed as metabolite 2 ((20S,24S)-epoxydammarane-3,12,25-triol) formation at 50 uM after 60 mins by liquid chromatography-electrospray ionization ion trap mass spectrometry; assay type: ADME; details: 1 h; in short: as §6
[17] = test system: Liver microsome; experiment: Drug metabolism in mixed human liver microsomes assessed as metabolite 3 ((20S,24R)-epoxydammarane-3,12,25-triol) formation at 50 uM after 60 mins by liquid chromatography-electrospray ionization ion trap mass spectrometry; assay type: ADME; details: 1 h; in short: as §6
[18] = test system: Liver microsome; experiment: Drug metabolism in mixed human liver microsomes assessed as metabolite 4 ((20S,24S)-epoxydammarane-12,25-diol-3-one) formation at 50 uM after 60 mins by liquid chromatography-electrospray ionization ion trap mass spectrometry; assay type: ADME; details: 1 h; in short: as §6
[19] = test system: Liver microsome; experiment: Drug metabolism in mixed human liver microsomes assessed as metabolite 5 ((20S,24R)-epoxydammarane-12,25-diol-3-one) formation at 50 uM after 60 mins by liquid chromatography-electrospray ionization ion trap mass spectrometry; assay type: ADME; details: 1 h; in short: as §6
[20] = Drug metabolism in human hepatocytes assessed as metabolite 6 ((24S,25)-epoxydammarane-3,12,20-triol formation at 50 uM after 180 mins by liquid chromatography-electrospray ionization ion trap mass spectrometry; assay type: ADME, cell-based, Hepatocyte; details: 3 h
[21] = Drug metabolism in human hepatocytes assessed as metabolite 2 ((20S,24S)-epoxydammarane-3,12,25-triol) formation at 50 uM after 180 mins by liquid chromatography-electrospray ionization ion trap mass spectrometry; assay type: ADME, cell-based, Hepatocyte; details: 3 h
[22] = Drug metabolism in human hepatocytes assessed as metabolite 3 ((20S,24R)-epoxydammarane-3,12,25-triol) formation at 50 uM after 180 mins by liquid chromatography-electrospray ionization ion trap mass spectrometry; assay type: ADME, cell-based, Hepatocyte; details: 3 h
[23] = Drug metabolism in human hepatocytes assessed as metabolite 4 ((20S,24S)-epoxydammarane-12,25-diol-3-one) formation at 50 uM after 180 mins by liquid chromatography-electrospray ionization ion trap mass spectrometry; assay type: ADME, cell-based, Hepatocyte; details: 3 h
[24] = Drug metabolism in human hepatocytes assessed as metabolite 5 ((20S,24R)-epoxydammarane-12,25-diol-3-one) formation at 50 uM after 180 mins by liquid chromatography-electrospray ionization ion trap mass spectrometry; assay type: ADME, cell-based, Hepatocyte; details: 3 h
[25] = Drug metabolism in human hepatocytes assessed as metabolite 6-1 ((3S,6S)-6-((3S,5R,8R,9R,10R,12R,14R,17S)-3,12-dihydroxy-4,4,8,10,14-pentamethylhexadecahydro-1H-cyclopenta[a]phenanthren-17-yl)-2-methylheptane-2,3,6-triol) formation at 50 uM after 180 mins by liquid chromatography-electrospray ionization ion trap mass spectrometry; assay type: ADME, cell-based, Hepatocyte; details: 3 h
[26] = Drug excretion in Sprague-Dawley rat feces treated with 20(S)-protopanaxadiol at 100 mg/kg/day, po qd for 11 days administered via gavage by liquid chromatography-electrospray ionization ion trap mass spectrometry; assay type: ADME, organism-based; set-up: route oral; details: in vivo, 264 h
In short: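 PPD given by gavage at 10 mg/ml in 0.5% carboxymethyl cellulose sodium, 0.5% polysorbate-80 and 99% saline; 20 rats, one per metabolic cage. Feces collected over 0–288 h (48 h after last dose), blanks taken before dosing, frozen at -20°C.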

[27] = Retention time of the compound treated with 20(S)-protopanaxadiol at 100 uM measured after 60 mins by liquid chromatography-electrospray ionization ion trap mass spectrometry in presence of 10 uM 3-chloroperoxybenzoic acid; assay type: physicochemical; details: 1 h; in short: as §5
[28] = test system: Hepatocyte; experiment: Drug level in human hepatocytes treated with 20(S)-protopanaxadiol at 50 uM after 180 mins by liquid chromatography-electrospray ionization ion trap mass spectrometry; assay type: ADME, cell-based; details: 3 h; in short: as §1
[29] = test system: Liver microsome; experiment: Drug metabolism in mixed human liver microsomes assessed as metabolite 7-1 ((2S,3S,4S,5R,6S)-6-(2-((2S,5S)-5-((3S,5R,8R,9R,10R,12R,14R,17S)-3,12-dihydroxy-4,4,8,10,14-pentamethylhexadecahydro-1H-cyclopenta[a]phenanthren-17-yl)-5-methyltetrahydrofuran-2-yl)propan-2-yloxy)-3,4,5-trihydroxytetrahydro-2H-pyran-2-carboxylic acid) formation at 50 uM after 120 mins by liquid chromatography-electrospray ionization ion trap mass spectrometry in presence of UDPGA; assay type: ADME; in short: as §3
[30] = test system: Liver microsome; experiment: Retention time of the compound in mixed human liver microsomes treated with 20(S)-protopanaxadiol at 50 uM after 60 mins by liquid chromatography-electrospray ionization ion trap mass spectrometry; assay type: ADME; details: 1 h
In short: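 Pooled HLM protein 1.0 mg/ml with substrate 50 µM in 100 mM potassium phosphate pH 7.4, 0.1% (v/v) final MeOH. Preincubated 3 min at 37°C, started with 2.0 mM NADPH, incubated 60 min. Stopped with equal volume ice-cold acetonitrile. Controls lacked NADPH or substrate, in duplicate. Analysed on C8 reversed-phase column, formic acid methanol/ammonium acetate gradient, ESI ion trap MSⁿ.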

SMILES: CC(C)(O)[C@H](O)CC[C@](C)(O)[C@H]1CC[C@]2(C)[C@@H]1[C@H](O)C[C@@H]1[C@@]3(C)CC[C@H](O)C(C)(C)[C@@H]3CC[C@]12C
- Retention_time [1]: 15.8 min

SMILES: CC(C)(O[C@@H]1O[C@H](C(=O)O)[C@@H](O)[C@H](O)[C@H]1O)[C@@H]1CC[C@@](C)([C@H]2CC[C@]3(C)[C@@H]2[C@H](O)C[C@@H]2[C@@]4(C)CC[C@H](O)C(C)(C)[C@@H]4CC[C@]23C)O1
- Drug metabolism [2]: metabolite_detected
- Retention_time [1]: 16 min

SMILES: CC(C)(O[C@@H]1O[C@H](C(=O)O)[C@@H](O)[C@H](O)[C@H]1O)[C@H]1CC[C@@](C)([C@H]2CC[C@]3(C)[C@@H]2[C@H](O)C[C@@H]2[C@@]4(C)CC[C@H](O)C(C)(C)[C@@H]4CC[C@]23C)O1
- Drug metabolism [3]: metabolite_detected
- Retention_time [1]: 16.9 min

SMILES: CC(C)=CCC[C@](C)(O)[C@H]1CC[C@]2(C)[C@@H]1[C@H](O)C[C@@H]1[C@@]3(C)CC[C@H](O)C(C)(C)[C@@H]3CC[C@]12C
- Drug metabolism [4]: metabolite_not_detected
- Drug excretion [5]: metabolite_detected
- Drug excretion [6]: metabolite_detected
- Drug excretion [7]: metabolite_detected
- Drug excretion [8]: metabolite_detected
- bioavailability [9]: 31%
- bioavailability [10]: 9.6%
- Retention_time [11]: 22.3 min
- Drug metabolism [12]: metabolite_detected
- Drug metabolism [13]: metabolite_detected
- Drug metabolism [14]: metabolite_detected
- Drug metabolism [15]: metabolite_detected
- Drug metabolism [16]: metabolite_detected
- Drug metabolism [17]: metabolite_detected
- Drug metabolism [18]: metabolite_detected
- Drug metabolism [19]: metabolite_detected
- Drug metabolism [20]: metabolite_detected
- Drug metabolism [21]: metabolite_detected
- Drug metabolism [22]: metabolite_detected
- Drug metabolism [23]: metabolite_detected
- Drug metabolism [24]: metabolite_detected
- Drug metabolism [25]: metabolite_detected

SMILES: CC(C)(O)[C@@H]1CC[C@@](C)([C@H]2CC[C@]3(C)[C@@H]2[C@H](O)C[C@@H]2[C@@]4(C)CC[C@H](O)C(C)(C)[C@@H]4CC[C@]23C)O1
- Drug excretion [26]: metabolite_detected
- Retention_time [27]: 19.2 min
- Drug metabolism [28]: metabolite_detected
- Drug metabolism [29]: metabolite_detected
- Retention_time [30]: 19.2 min
